Series [1] deals with Human immunodeficiency virus type 1 reverse transcriptase (Human immunodeficiency virus 1, UniProt Q72547). Briefly: Inhibition of recombinant HIV1 reverse transcriptase RNase H expressed in Escherichia coli JM109 using RNA/DNA duplex substrate HTS1 as substrate.
Series [2] deals with Human immunodeficiency virus 1. As to the kind of experiment: Antiviral activity against HIV1 infected in human P4R5 cells assessed as reduction in viral infection preincubated with cells for 24 hrs followed by viral infection measured after 48 hrs by fluorescence based MAGI assay. The class given is functional, organism-based. In short, it runs like this:
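P4R5 indicator cells were seeded at 4 × 10³ per well in DMEM/10% FBS with puromycin. They were pretreated for 24 h with 1% DMSO or a range of compound concentrations, then infected with HIV-1 at an MOI of 1.25 for another 48 h. Cells were lysed and β-galactosidase was read by fluorescence with MUG substrate. EC50 is given as mean ± SD of at least two independent experiments.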

For series [3], the target named is Human immunodeficiency virus type 1 integrase (Human immunodeficiency virus 1, UniProt Q7ZJM1). As to the kind of experiment: Inhibition of HIV integrase strand transfer activity expressed in Escherichia coli BL21 (DE3) using 5' biotin ATGTGGAAAATCTCTAGCA primer annealed with ACTGCTAGAGATTTTCCACAT 3' Cy5 template preincubated for 10 mins followed by primer/template addition measured after 30 mins by fluorescence assay. An outline of the steps:
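Purified HIV integrase in 10 mM HEPES pH 7.5, 10% glycerol, 10 mM MnCl₂, 1 mM DTT, with compounds in duplicate at 0.13–100 (final), 10 min at 25 °C. 500 nM biotin/Cy5 oligo duplex added, 30 min at 37 °C, EDTA quench. Products captured on streptavidin beads, washed, NaOH-denatured, formamide-eluted, read at 635/675.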

In series [4] the target is Gag-Pol polyprotein (Human immunodeficiency virus type 1 group M subtype B (isolate HXB2)(HIV-1), UniProt P04585). Briefly: Inhibition of recombinant HIV1 reverse transcriptase polymerase expressed in Escherichia coli JM109 assessed as decrease in extension of 18 nucleotide DNA primer annealed to 100 nucleotide DNA template measured after 30 mins. The arrangement: species or system Human immunodeficiency virus 1. In short, it runs like this: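 18-nt DNA primer annealed to 100-nt DNA template (40 nM) was extended by 20 nM RT with dNTPs in 50 mM Tris pH 7.8, 50 mM NaCl, 1% DMSO, with increasing compound concentrations. Reactions were started with 6 mM MgCl₂, run 30 min at 37 °C, and stopped with EDTA. dsDNA formed was quantified by fluorescent dye (ex/em 504/531 nm), and dose-response data were fitted to a logistic curve.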

Series [5] is described as follows: Cytotoxicity against human P4R5 cells assessed as reduction in cell viability after 72 hrs by XTT assay. In kind it is cell-based. In short, it runs like this:
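P4R5 cells seeded at 4 × 10³ per well in DMEM/10% FBS with puromycin ([…]). Cells treated with 1% DMSO or varying compound concentrations for 72 h, then viability read by XTT kit. CC50 = concentration giving 50% cell death, mean from at least two independent experiments.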
Background: Tetrazolium assays rely on reduction of a dye to a coloured formazan, in cell work by metabolically active cells.

Broadly, the IC50 is the point on the concentration scale where inhibition reaches its midpoint. For orientation: EC50 means the concentration giving half of the maximal effect. In general, CC50 refers to the concentration that lowers cell viability or growth by half.

Sequence of Human immunodeficiency virus type 1 integrase (Q7ZJM1 whole entry): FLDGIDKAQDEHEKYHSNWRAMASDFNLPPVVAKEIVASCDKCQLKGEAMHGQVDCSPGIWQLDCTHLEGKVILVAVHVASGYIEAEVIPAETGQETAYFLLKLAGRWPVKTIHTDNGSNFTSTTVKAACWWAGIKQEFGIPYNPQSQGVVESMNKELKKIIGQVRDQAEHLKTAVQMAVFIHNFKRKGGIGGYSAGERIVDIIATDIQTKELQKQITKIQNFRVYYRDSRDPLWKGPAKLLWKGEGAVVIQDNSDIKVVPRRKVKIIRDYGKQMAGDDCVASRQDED

As for `CC(C)c1c(Cc2ccc(F)cc2)n(COCc2ccc(F)cc2)c(=O)n(O)c1=O`, the IC50 in series [1] was 6.2 µM.
On the same count and under the same terms, to `CC(C)c1c(Cc2ccccc2)n(COCc2ccccc2)c(=O)n(O)c1=O` belongs 2.5 µM; to `CC(C)c1c(Cc2ccccc2)n(COCc2ccc(F)cc2)c(=O)n(O)c1=O`, 2.1 µM; to `CCOCn1c(Cc2ccccc2)c(C(C)C)c(=O)n(O)c1=O`, 6.8 µM.
Same read-out and setting: to `CCOCn1c(Cc2ccc(F)cc2)c(C(C)C)c(=O)n(O)c1=O` belongs more than 25 µM; to `CC(C)c1c(Cc2ccccc2)n(COCc2ccc(F)cc2F)c(=O)n(O)c1=O`, 1.8 µM; to `CC(C)c1c(Cc2ccccc2)n(COCc2cccc(Cl)c2F)c(=O)n(O)c1=O`, 0.9 µM.
Still for that read-out and setting: to `CC(C)c1c(Cc2ccccc2)n(COCc2ccc(F)cc2)c(=O)n(C)c1=O` belongs 7 µM; to `COn1c(=O)c(C(C)C)c(Cc2ccccc2)n(COCc2ccc(F)cc2)c1=O`, 11 µM.
Turning to `CC(C)c1c(Cc2ccccc2)n(COCCc2ccc(F)cc2)c(=O)n(O)c1=O`, in series [1], the 50% inhibitory concentration (IC50) is 2.8 µM.
Take `CC(C)c1c(Cc2ccccc2)n(COCCCCc2ccc(F)cc2)c(=O)n(O)c1=O`: in series [1], the IC50 was determined as 1.8 µM.
In the case of `CC(C)c1c(Cc2ccccc2)n(CCc2ccc(F)cc2)c(=O)n(O)c1=O`, the IC50 in series [1] was found to be 6.6 µM.
Still for that read-out and setting: to `CC(C)c1c(Cc2ccccc2)n(CCCc2ccc(F)cc2)c(=O)n(O)c1=O` belongs 3.8 µM; to `CC(C)c1c(Cc2ccccc2)n(CCCCc2ccc(F)cc2)c(=O)n(O)c1=O`, 0.9 µM.
Still for that read-out and setting: to `CCc1c(Cc2ccccc2)c(=O)n(O)c(=O)n1COCc1ccc(F)cc1` belongs 15 µM; to `CC(C)c1c(Cc2ccc(F)cc2)n(Cc2ccccc2)c(=O)n(O)c1=O`, 10 µM.
On the same count and under the same terms, to `CC(C)c1c(Cc2ccc(F)cc2)n(Cc2ccc(F)cc2)c(=O)n(O)c1=O` belongs 13 µM; to `CC(C)c1c(Cc2ccccc2)n(Cc2ccccc2)c(=O)n(O)c1=O`, 15 µM.
For the molecule `Cc1cc(-c2ccc(Cc3cc(=O)n(O)c(=O)[nH]3)cc2)ccc1F`, in series [2], the 50% effective concentration (EC50) is more than 20 µM. The IC50 in series [3] is more than 100 µM; in series [1], 0.011 µM; in series [4], more than 10 µM. The CC50 in series [5] is more than 100 µM.
Turning to `O=c1cc(Cc2ccc(Br)cc2)[nH]c(=O)n1O`, the concentration giving a half-maximal response (EC50) in series [2] was more than 20 µM. The results for the IC50 in series [3], in series [1] and in series [4] were more than 100 µM, 0.011 µM and more than 10 µM, respectively. For the same molecule, the CC50 in series [5] was determined as 64 µM.
`CCOCn1c(Cc2ccc(-c3ccccc3)cc2)cc(=O)n(O)c1=O`: the EC50 in series [2] was more than 20 µM. Also, the IC50 in series [1] is more than 5 µM. Moreover, the cytotoxic concentration (CC50) in series [5] is more than 100 µM.
In the case of `O=c1cc(Cc2ccc(-c3ccc(C(F)(F)F)cc3C(F)(F)F)cc2)[nH]c(=O)n1O`, the EC50 in series [2] is more than 20 µM. In addition, the IC50 was more than 100 µM in series [3], 0.085 µM in series [1] and more than 10 µM in series [4]. For the same molecule, the 50% cytotoxic concentration (CC50) in series [5] was more than 100 µM.
As for `O=c1cc(Cc2ccc(-c3ccc(Cl)c(F)c3)cc2)[nH]c(=O)n1O`, the EC50 in series [2] is 15 µM. Besides, the concentration for half-maximal inhibition (IC50) in series [3] was more than 100 µM; in series [1], 0.0094 µM; in series [4] it was more than 10 µM. In series [5], the CC50 was determined as 59 µM.
The corresponding values for `O=c1cc(Cc2cccc(-c3cccc(C(F)(F)F)c3)c2)[nH]c(=O)n1O` are more than 20 µM, more than 100 µM, 0.037 µM, more than 10 µM and more than 100 µM.
Consider `O=c1cc(Nc2ccc(-c3ccccc3)cc2)[nH]c(=O)n1O`, for which the IC50 in series [4] amounted to 2 µM.
Consider `CCOCn1c(Cc2ccc(-c3cc(OC)cc(OC)c3)cc2)c(C)c(=O)n(O)c1=O`, for which, in series [1], the IC50 was found to be 6.7 µM.
Consider `O=c1cc(Cc2ccc(-c3cccc(F)c3)cc2)[nH]c(=O)n1O`, for which the concentration for a half-maximal effect (EC50) in series [2] is 12 µM. The half-maximal inhibitory concentration (IC50) is more than 100 µM in series [3], 0.028 µM in series [1] and more than 10 µM in series [4]. Further, the CC50 in series [5] is 24 µM.
Consider `COc1ccc(-c2cccc(Cc3cc(=O)n(O)c(=O)[nH]3)c2)cc1F`, for which the EC50 in series [2] is 12 µM. Besides, the IC50 was more than 100 µM in series [3], 0.0077 µM in series [1] and more than 10 µM in series [4]. Besides, in series [5], the CC50 is 20 µM.
The corresponding values for `O=c1cc(Cc2ccc(-c3ccc(F)cc3F)cc2)[nH]c(=O)n1O` are 5.6 µM, more than 100 µM, 0.015 µM, more than 10 µM and 11 µM.
For `CCOCn1c(Cc2ccc(-c3ccc(C(F)(F)F)cc3)cc2)cc(=O)n(O)c1=O`, in series [1], the half-maximal inhibitory concentration (IC50) was 2.1 µM.
For the molecule `O=c1cc(Cc2cccc(Br)c2)[nH]c(=O)n1O`, the concentration giving a half-maximal response (EC50) in series [2] was more than 20 µM. Further, the concentration for half-maximal inhibition (IC50) in series [3] is more than 100 µM; in series [1] it was 0.013 µM; in series [4] it was more than 10 µM. For the same molecule, the cytotoxic concentration (CC50) in series [5] stood at 63 µM.
Taken in the same sequence, the figures for `O=c1cc(Cc2ccc(-c3cccc(Cl)c3)cc2)[nH]c(=O)n1O` were more than 20 µM, more than 100 µM, 0.016 µM, more than 10 µM and more than 100 µM.
On to `O=c1cc(Cc2cccc(-c3cc(Cl)cc(C(F)(F)F)c3)c2)[nH]c(=O)n1O`, for which the EC50 in series [2] stood at 20 µM. The IC50 in series [3] is more than 100 µM; in series [1], 0.038 µM; in series [4] it was more than 10 µM. For the same molecule, the CC50 in series [5] is more than 100 µM.
`CCc1c(-c2ccc(F)cc2)n(COCc2ccc(F)cc2)c(=O)n(O)c1=O`: in series [1], the IC50 was determined as 17 µM.
Still for that read-out and setting: to `CCOCn1c(Cc2ccc(-c3ccc(C#N)cc3)cc2)c(C)c(=O)n(O)c1=O` belongs 5.2 µM.
On to `O=c1cc(Cc2ccc(-c3cccc(C(F)(F)F)c3)cc2)[nH]c(=O)n1O`, for which, in series [2], the 50% effective concentration (EC50) was more than 20 µM. For the same molecule, the figures for the IC50 in series [3], in series [1] and in series [4] were more than 100 µM, 0.025 µM and more than 10 µM, respectively. For the same molecule, in series [5], the half-maximal cytotoxic concentration (CC50) is more than 100 µM.
Regarding `O=c1cc(Cc2ccc(-c3cc(Cl)cc(C(F)(F)F)c3)cc2)[nH]c(=O)n1O`, the concentration for a half-maximal effect (EC50) in series [2] is more than 20 µM. Besides, the IC50 in series [3] is more than 100 µM; in series [1], 0.015 µM; in series [4], more than 10 µM. The CC50 in series [5] was more than 100 µM.
With `Cc1cc(-c2cccc(Cc3cc(=O)n(O)c(=O)[nH]3)c2)ccc1F`, the half-maximal effective concentration (EC50) in series [2] was 12 µM. Also, the IC50 in series [3] was more than 100 µM; in series [1], 0.0088 µM; in series [4], more than 10 µM. In addition, in series [5], the half-maximal cytotoxic concentration (CC50) stood at 37 µM.
Taken in the same sequence, the figures for `O=c1cc(Cc2cccc(-c3ccccc3)c2)[nH]c(=O)n1O` were 9.6 µM, more than 100 µM, 0.016 µM, more than 10 µM and 16 µM.
Regarding `CCOCn1c(Cc2ccc(-c3ccccc3)cc2)c(C)c(=O)n(O)c1=O`, the concentration for half-maximal inhibition (IC50) in series [1] is 6.2 µM.
As for `CCOCn1c(Cc2ccc(-c3ccc(Cl)c(F)c3)cc2)cc(=O)n(O)c1=O`, the half-maximal inhibitory concentration (IC50) in series [1] stood at 0.43 µM.
In the case of `O=c1cc(Cc2ccc(-c3ccc(Cl)cc3Cl)cc2)[nH]c(=O)n1O`, the concentration for a half-maximal effect (EC50) in series [2] came to 13 µM. The IC50 in series [3] is more than 100 µM; in series [1] it was 0.0092 µM; in series [4], more than 10 µM. Besides, the CC50 in series [5] was more than 100 µM.
In the case of `O=c1cc(Cc2cccc(-c3cccc(F)c3)c2)[nH]c(=O)n1O`, the EC50 in series [2] worked out at 9.9 µM. In addition, the IC50 in series [3] is more than 100 µM; in series [1], 0.018 µM; in series [4] it was more than 10 µM. Further, the 50% cytotoxic concentration (CC50) in series [5] amounted to 14 µM.

(Values after ChEMBL document CHEMBL4270571, “6-Biphenylmethyl-3-hydroxypyrimidine-2,4-diones potently and selectively inhibited HIV reverse transcriptase-associated RNase H” (Eur J Med Chem, 2018).)
